High-throughput results as filed in PubChem.
L major viab = reduces viability of Leishmania major promastigotes; resazurin fluorescence viability; 9% of 200,000 active; AID 1063; inhibition, % at 10 µM; in the data active = inhibition above about 50%;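 note: promastigotes grown with compound for 44 hours at 28 °C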
BaF3 parental = counter-screen for JAK2V617F inhibitors: parental Ba/F3 viability inhibitors | CellTiter-Glo ATP luminescence | inhibition, % at 5.6 µM | 1.1% of 220,000 active;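 active = inhibition above a per-campaign cutoff, the mean inhibition of all tested compounds plus 3 SD, cut at about 27% in these data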;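 note: 0% = DMSO wells and 100% = JAK Inhibitor I control wells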
Ba/F3 V617F tox = loss of viability in JAK2V617F-driven Ba/F3 cells; Ba/F3 EpoR-JAK2V617F viability, ATP luminescence; inhibition, % at 5.6 µM; 1.1% of 220,000 active; AID 1446;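 active = inhibition above the campaign mean plus 3 SD over all tested compounds, cut at about 24% in these data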;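 note: cytokine-independent growth of Ba/F3 cells driven by EpoR plus mutant JAK2; 0% = DMSO-treated cells and 100% = JAK inhibitor I control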
MT stabilizer = stabilizes microtubules in HeLa cells | 0.83% of 200,000 active | HeLa tubulin immunostaining HCS, 24 h; share of cells brighter than vehicle mean+2SD | % tubulin-high responders, % at 10 µM | AID 2205;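 active = plate Z-score above 3 for both tubulin-high and condensed-nucleus cell shares, with cell loss under 80%, at 10 µM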;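 note: anti alpha tubulin signal scored within the nucleus-defined area of each cell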
bCat nuc transl = modulators of beta-catenin nuclear translocation; AID 1665; 0.3% of 190,000 active; nuclear translocation activity, % at 5 µM; HeLa beta-catenin nuclear translocation, immunofluorescence imaging;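 active = nuclear translocation activity above 50% at 5 µM, with a well cell count of 50 or more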;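 note: per-cell ratio of nuclear to cytoplasmic median beta-catenin stain intensity; plate controls were DMSO negative control for no effect and GSK-3 inhibitor IX positive control for full effect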
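Test system: human HeLa cells, native beta-catenin. Compound dosing: 5 µM primary single dose, 0.1% DMSO, 0.02–20 µM confirmation series. Incubation: compound exposure 24 h at 37°C. Detection: beta-catenin immunostaining with DAPI counterstain, 20x imaging, 6 fields/well. Read-out basis: Nuclear/cytoplasmic beta-catenin signal ratio, % activation.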
APP 5UTR inh = APP translation inhibition | 0.82% of 190,000 active | SH-SY5Y APP 5'UTR-luciferase reporter, luminescence | inhibition, % at 2 µM;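 active = inhibition above a set limit, derived from the sample mean plus 3 SD, cut at about 45% in these data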
Numbers without * were called inactive. Compounds with a hit are over-represented: about 9.6% of the library has one in this group of screens.

What do the screens show for `CCOc1ccc(C/C(O)=C2\C(=O)CC(C)(C)CC2=NCC(=O)O)cc1OCC`?
L major viab: -4; BaF3 parental: 2; Ba/F3 V617F tox: -2; MT stabilizer: 6; bCat nuc transl: -1; APP 5UTR inh: 7

How did Clc1ccc(-n2cc(-c3ccc(Br)cc3)[n+]3c2CCCCC3)cc1 do in these assays?
BaF3 parental: 60*; Ba/F3 V617F tox: 55*; bCat nuc transl: 1

What do the screens show for `CC(=O)c1ccc(OCC(O)CN2CCN(Cc3ccc4c(c3)OCO4)CC2)cc1` (centres undefined)?
L major viab: 93*; BaF3 parental: 3; Ba/F3 V617F tox: 4; MT stabilizer: 9; bCat nuc transl: -5; APP 5UTR inh: 13

How did COc1ccc(NC(=O)CC2SC(=N)N(c3ccccc3)C2=O)c(OC)c1 (centres undefined) do in these assays?
L major viab: 28; BaF3 parental: 2; Ba/F3 V617F tox: -3; MT stabilizer: 3; bCat nuc transl: -1; APP 5UTR inh: 13

Results for COc1cccc(NC(=O)CSc2nnc(Cc3cccs3)n2-c2ccc(C)cc2)c1 ?
L major viab: 10; BaF3 parental: 5; Ba/F3 V617F tox: 4; MT stabilizer: 3; bCat nuc transl: 0; APP 5UTR inh: 15

What do the screens show for `CCCCn1c(SCC2CCCCO2)nc2cc(S(N)(=O)=O)ccc21` (centres undefined)?
L major viab: 8; BaF3 parental: 3; Ba/F3 V617F tox: 1; MT stabilizer: 2; bCat nuc transl: 2; APP 5UTR inh: -4

Results for CCOCCCNCC(=O)N1CCN(S(=O)(=O)c2ccc(C)cc2)CC1 ?
L major viab: 88*; BaF3 parental: 5; Ba/F3 V617F tox: 3; MT stabilizer: 3; bCat nuc transl: -2; APP 5UTR inh: 7

What do the screens show for `CC1C/C(=N/NC(=O)c2ccc(CSc3nc4ccccc4[nH]3)cc2)CC(C)(C)C1` (centres undefined)?
L major viab: 39; BaF3 parental: 12; Ba/F3 V617F tox: 4; MT stabilizer: 3; APP 5UTR inh: -9

How did CC1=NN(C(C#N)c2ccccc2)C(c2ccccc2)C1 (centres undefined) do in these assays?
BaF3 parental: -5; Ba/F3 V617F tox: -5; bCat nuc transl: -2

Results for CC(C)C(=O)NNS(=O)(=O)c1ccccc1[N+](=O)[O-] ?
L major viab: 54*; BaF3 parental: 4; Ba/F3 V617F tox: 2; MT stabilizer: 5; bCat nuc transl: -2; APP 5UTR inh: 7

How did COc1ccc(C(=O)Nc2cccc(-c3cc4ccccc4oc3=O)c2)cc1[N+](=O)[O-] do in these assays?
L major viab: 29; BaF3 parental: 7; Ba/F3 V617F tox: 1; MT stabilizer: 8; bCat nuc transl: 2; APP 5UTR inh: 4

How did OC(COc1cccc2ccccc12)CN1CCN(c2ccccc2)CC1 (centres undefined) do in these assays?
BaF3 parental: -2; Ba/F3 V617F tox: 6; bCat nuc transl: 0

Results for CCOc1ncccc1C(=O)NCc1ccc(OC)cc1 ?
L major viab: -5; BaF3 parental: 9; Ba/F3 V617F tox: 4; MT stabilizer: 36*; bCat nuc transl: 24

Results for O=C(NCCCN1CCOCC1)c1csc2c1CCCC2 ?
L major viab: 85*; BaF3 parental: 3; Ba/F3 V617F tox: 0; MT stabilizer: 3; bCat nuc transl: 0; APP 5UTR inh: -2

Results for C=CCn1c(=O)c2ccccc2n2c(SCC(=O)Nc3sc(C)c(CC)c3C(=O)OCC)nnc12 ?
L major viab: 71*; BaF3 parental: 1; Ba/F3 V617F tox: -5; MT stabilizer: 3; bCat nuc transl: 4; APP 5UTR inh: -12

What do the screens show for `COc1ccc(C(=O)Nc2c(Cl)cc(Cl)cc2C(=O)N2CCOCC2)cc1`?
L major viab: 6; BaF3 parental: 8; Ba/F3 V617F tox: 1; MT stabilizer: 4; bCat nuc transl: -1; APP 5UTR inh: -8

Results for COc1ccc(C2C3=C(CC(C)(C)CC3=O)Oc3ncn(Cc4ccccc4)c(=N)c32)cc1 (centres undefined) ?
L major viab: 63*; BaF3 parental: 4; Ba/F3 V617F tox: 1; MT stabilizer: 2; APP 5UTR inh: -12

What do the screens show for `CC(CSc1nc2ccccc2s1)Cn1c(N2CCCC2)nc2c1c(=O)[nH]c(=O)n2C` (centres undefined)?
L major viab: 52*; BaF3 parental: 9; Ba/F3 V617F tox: 4; MT stabilizer: 6; bCat nuc transl: -2; APP 5UTR inh: 9

How did CCC(C(=O)OCCOCCN(CC)CC)c1ccccc1 (centres undefined) do in these assays?
BaF3 parental: 1; Ba/F3 V617F tox: -2; bCat nuc transl: 0

How did Cc1cc2nc(N=C(N)N)nc(C)c2cc1C do in these assays?
L major viab: 100*; BaF3 parental: 65*; Ba/F3 V617F tox: 73*; MT stabilizer: 9; bCat nuc transl: 7; APP 5UTR inh: -47

What do the screens show for `Fc1ccc(CNc2ncnc3c2cnn3-c2ccccc2)cc1`?
L major viab: -1; BaF3 parental: 9; Ba/F3 V617F tox: 1; MT stabilizer: 2; bCat nuc transl: -2; APP 5UTR inh: 13

What do the screens show for `C=CCOc1ccccc1/C=c1\sc2nc(=O)c(C)nn2c1=O`?
L major viab: 100*; BaF3 parental: 1; Ba/F3 V617F tox: -1; MT stabilizer: 3; bCat nuc transl: -1; APP 5UTR inh: -14

How did O=C(c1ccncc1)N(Cc1cc2ccccc2[nH]c1=O)C1CCCCC1 do in these assays?
L major viab: 0; BaF3 parental: 29*; Ba/F3 V617F tox: 40*; MT stabilizer: 3; bCat nuc transl: -2; APP 5UTR inh: 12

How did COc1ccc(-n2c(C)cc(/C=N/Nc3nc(N4CCOCC4)nc(N4CCOCC4)n3)c2C)cc1 do in these assays?
L major viab: 98*; BaF3 parental: 11; Ba/F3 V617F tox: 3; MT stabilizer: 3; bCat nuc transl: -5; APP 5UTR inh: 12

Results for CC(=O)Oc1ccc(Cn2cnc3cc4ccccc4cc32)cc1 ?
L major viab: 58*; BaF3 parental: 4; Ba/F3 V617F tox: -4; MT stabilizer: 4; bCat nuc transl: 4; APP 5UTR inh: -8

Results for CCOC(=O)N1CCN(CC(O)COc2ccc(OC)cc2C(C)(C)C)CC1 (centres undefined) ?
L major viab: 59*; BaF3 parental: 6; Ba/F3 V617F tox: 0; MT stabilizer: 5; bCat nuc transl: 2; APP 5UTR inh: 7

Results for Cc1ccc(S(=O)(=O)Nc2cccc(-c3ccc4nnc(C)n4n3)c2)s1 ?
L major viab: 3; BaF3 parental: 5; Ba/F3 V617F tox: 0; MT stabilizer: 3; bCat nuc transl: 0; APP 5UTR inh: 8

What do the screens show for `CC(C)(C)C1CCc2c(sc(NC(=O)CSc3nnc(-c4ccccc4)o3)c2C#N)C1` (centres undefined)?
L major viab: -1; BaF3 parental: 7; Ba/F3 V617F tox: 2; MT stabilizer: 3; bCat nuc transl: -2; APP 5UTR inh: 9

Results for O=C(NC(NC(=S)Nc1c(Cl)cccc1Cl)C(Cl)(Cl)Cl)OCc1ccccc1 (centres undefined) ?
L major viab: 98*; BaF3 parental: 3; Ba/F3 V617F tox: -3; MT stabilizer: 2; bCat nuc transl: 0; APP 5UTR inh: -8

Results for CCCN1CCC(=NNc2ccc(S(N)(=O)=O)cc2[N+](=O)[O-])CC1 ?
L major viab: 9; BaF3 parental: 7; Ba/F3 V617F tox: 3; MT stabilizer: 4; bCat nuc transl: -3; APP 5UTR inh: -7
